eIF4E 4G PPI: inhibitors of eIF4E and eIF4G interaction in translation initiation; P63073+Q04637; TR-FRET eIF4E-eIF4GI(517-606) binding, 2 h; inhibition, % at 21.7 µM; 0.37% of 220,000 active;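 active = inhibition above about 30%, limit read from the data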;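 also: 0% = full FRET control wells and 100% = background wells lacking eIF4GI fragment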
SUMO HTRF inh: inhibitors of human SUMOylation (UBC9); inhibition, % at 35 µM; HTRF SUMOylation assay, SAE1/SAE2 + UBC9, in vitro; 0.36% of 290,000 active; P63279; in the data active = inhibition above about 50%, passing the limit was not always enough; inconclusive = no clear call, values can overlap the other calls
Target sequence (P63279 whole entry, looked up): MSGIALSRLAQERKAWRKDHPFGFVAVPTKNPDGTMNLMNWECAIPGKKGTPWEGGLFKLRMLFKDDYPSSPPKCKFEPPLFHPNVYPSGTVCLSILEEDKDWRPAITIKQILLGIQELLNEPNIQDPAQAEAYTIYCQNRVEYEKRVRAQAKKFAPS
MLLE-PAM2 inh: inhibitors of microRNA-mediated deadenylation, human PABP1 MLLE binding | AID 588489 | 0.36% of 360,000 active | P11940 | GST-MLLE / FITC-PAM2 fluorescence polarization | inhibition, % at 20 µM; in the data active = inhibition above about 35%, passing the limit was not always enough;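 also: plate controls were DMSO wells with GST-MLLE for no effect and wells lacking GST-MLLE protein for full effect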
eIF4H inh: inhibitors of RNA binding by human eIF4H. AID 2012. eIF4H fluorescence polarization binding assay. Q15056. inhibition, % at 35 µM. 0.94% of 290,000 active;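 also: calls also rest on retests at 20 µM and on dose response follow-up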
core dimer inh: blocks dimerization of HCV core protein. TR-FRET GST/Flag-core106 dimerization, 1536-well. inhibition, % at 5 µM. 0.33% of 300,000 active. AID 1899;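 active = inhibition above the mean of all tested compounds plus 3 SD, set per screening campaign, cut at about 45% in these data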
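System: GST-tagged and Flag-tagged HCV core protein residues 1-106 / Input: core106 proteins, GST 13.5 nM and Flag 17 nM / Buffer or medium: KF-containing HEPES buffer, pH 7.45, DTT, CHAPS, BSA / Probe or stimulus: Eu-anti-GST and XL665-anti-Flag labelled anti-tag antibodies / Schedule: 4 h, 22.5 °C incubation / Technique: TR-FRET 671 and 617 nm emission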
PABP FP inh: blocks human PABP binding to poly(A) RNA. P11940. fluorescence polarization. calls only at 35 µM. 1% of 290,000 active. AID 2014;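 also: calls also rest on retests at 20 µM and on dose response follow-up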
Starred values were filed as active, the others as inactive; i = inactive; ? = inconclusive; / = not tested or not shown; + = active, no number; [ ] = dose if it differs, or a comment. The list is not random: actives were taken first. Their share in the collection is about 1.8%. Unless noted, no rule for the calls is given here.

SMILES	eIF4E 4G PPI	SUMO HTRF inh	MLLE-PAM2 inh	eIF4H inh	core dimer inh	PABP FP inh
O=C(N/N=C/c1cc(Br)c(Br)o1)c1cccnc1	6	0	59*	?	4	i
O=C(NC(=S)Nc1ccccc1N1CCCCC1)c1ccco1	-1	-9	43*	2	-5	i
COc1ccc(N2Cc3cccc(C(=O)N4CCOCC4)c3C2=O)cc1	3	-1	-17	-11	-4	i
Cc1ccc(C)c(NS(=O)(=O)c2ccc3[nH]c(=O)oc3c2)c1	3	8	-7	?	-2	+
Cc1cc(C(=O)CSc2nnc(-c3ccccc3)n2C)c(C)n1C	3	-5	5	8	14	i
Cc1cc(SCC(=O)OC/C(O)=C(\C#N)c2nc3ccccc3[nH]2)c(C)cc1Br	5	55*	-27	62	6	i
CCN1C(=O)/C(=C\c2ccc(-c3cccc(C(=O)OC)c3)o2)SC1=Nc1ccc(C(=O)O)cc1	/	20	/	26	12	i
O=C1Nc2ccccc2S/C1=C/c1cccs1	74*	10	1	8	-6	i
C=CCn1c(SCC(=O)c2cc(C)n(C(C)COC)c2C)nc2sc(C)c(C)c2c1=O (stereo not drawn)	7	-18	40*	-13	4	i
COc1ccc2c(n1)Sc1nc3ccccc3nc1N2	-1	75*	9	?	-38	?
CCOC(=O)c1nc(Nc2ccccc2)c2ccccc2n1	5	19	0	-6	3	i
COC(=O)C1=C(C)NC(=O)C1(NS(=O)(=O)c1ccc(C)cc1)C(F)(F)F (stereo not drawn)	1	22	11	59	1	+
CCC(=O)N=c1ccn(C2=Nc3ccccc3NC2=C(C#N)C#N)cc1	-2	20	11	73*	-4	+
Cc1ccsc1/C=C/C1=Cc2c(sc(NC(=O)CSc3n[nH]c(N)n3)c2C#N)C(C)(C)C1	-6	20	-4	?	77*	?
CC(C)CC(NC(=O)c1ccccc1)C(=O)N/N=C/c1ccco1 (stereo not drawn)	10	-4	-8	58*	-2	+
O=C1C(=Cc2ccc(Br)o2)C(=O)c2ccccc21	38*[fluorescence artefact?]	22	23	89*	9	+
CCOCCCn1c(=N)c(S(=O)(=O)c2ccc(C)cc2)cc2c(=O)n3cc(C)ccc3nc21	/	12	40*	?	3	i
CCCCc1cn([C@@H](CCCCN)C(=O)N2CCNCC2)nn1	-1	0	49*	?	-4	?
CCCN1CCCc2cc(CN)ccc21	1	41	45*	58*	-7	+
COc1cc(OC)c2c(O)c3c(c(-c4c5c(c(O)c6c(OC)cc(OC)cc46)CO[C@@H](C)[C@H]5O)c2c1)[C@H](O)[C@H](C)OC3	20	/	-45	86	54*	i
CC(=O)Nc1ccccc1OCC(=O)c1cc(C)n(Cc2cccs2)c1C	-5	19	9	-14	5	i
O=[N+]([O-])c1cc(/C=N\Nc2nccs2)ccc1O	49*[fluorescence artefact?]	70*	/	93*	/	+
CCc1ccc(NC(=O)N(CCN(C)C)C(C)c2cccnc2)cc1 (stereo not drawn)	3	-6	7	-6	10	i
COc1ccc(C)cc1S(=O)(=O)NC(C)c1cnn(-c2ccccn2)c1C (stereo not drawn)	/	7	5	-9	-1	i
COc1ccc(Nc2nc3ccccc3n3nnnc23)cc1	5	26	6	9	3	i
SMILES	eIF4E 4G PPI	SUMO HTRF inh	MLLE-PAM2 inh	eIF4H inh	core dimer inh	PABP FP inh
COc1cccc(C2=NOC(C(=O)Nc3cccnc3Cl)C2)c1 (stereo not drawn)	3	-10	3	-7	-7	i
O=C(Nc1nnc(SCc2c(Cl)cccc2Cl)s1)c1ccc2ncsc2c1	18	30	/	8	3	i
Cc1ccc2nc3c(cc(S(=O)(=O)c4ccccc4)c(=N)n3Cc3ccco3)c(=O)n2c1	16	80*	-11	70	13	i
CC(SC1=Nc2ccccc2C2CC=NN12)C(=O)NC1(C#N)CCCCC1 (stereo not drawn)	/	/	41*	/	-7	/
CN(C)C(=O)CCc1ccc2c3c([nH]c2c1)[C@]1(CCC2CCCC2)[C@@H](C(=O)N2CCOCC2)C[C@H](CC(=O)NCCC2=CCCCC2)C(=O)N1CC3	/	/	-2	/	/	/
Cc1ccccc1CC1CCN(CCCNC(=O)Nc2ccccc2)CC1	/	12	2	-11	/	i
CCOc1ccc(-n2cc(-c3ccccc3)c3c(=S)nc[nH]c32)cc1	/	2	39*	6	11	i
O=C(NC(=S)Nc1cccc2cc(O)ccc12)c1ccco1	/	9	38	1	-4	i
CN(Cc1ccccc1Cl)C(=O)C1CCC(=O)N(C2CCCCCC2)C1 (stereo not drawn)	/	8	0	-9	/	i
CCCc1nnc(SCC(=O)N2CCCC2)n1Cc1ccco1	2	-9	7	-2	-4	i
CC(=O)NCCN=C(C)c1sc2ccccc2c1O	-1	-12	35*	0	-18	i
COc1ccc(C)cc1NC(=O)Nc1ccc(C(=O)N2CCCC2)cc1	/	5	5	-1	0	i
Cc1cccc(S(=O)(=O)N2CN(Cc3ccco3)c3nc4ccccc4nc32)c1	-6	28	-11	54*	35	+
N#CC1=C(c2ccc(-c3ccccc3)cc2)COC1=O	1	28	-42	28	52*	i
Cc1c(C(=O)Nc2ccc(F)cc2)cn2c(nc3ccccc32)c1C#N	2	53*	-27	18	7	i
CCOC(=O)c1cc2sc(C)cc2n1CCCN1C(=O)c2ccccc2C1=O	3	-13	18	-9	8	i
O=C(O)CCNC1CCCCC1	-13	20	3	-6	-1	i
O=C1c2ccccc2C(=O)c2c1cccc2N(CCO)CCO	/	-6	41*	?	-44	?
Cc1cc(Cl)n2c(nc3cc(F)c(F)cc32)c1C#N	1	17	-40	2	/	i
COC(=O)c1ccccc1NC(=O)CNc1cc(OC)c(OC)cc1C	5	-21	1	8	-4	i
Cc1cc(Cl)ccc1OCC(=O)NNC(=O)CCOc1ccccc1	/	/	2	/	/	/
CCSc1c([N+](=O)[O-])c(=O)n(-c2ccccc2)c2ccccc12	/	/	6	/	-2	/
Cc1cccc(C)c1NC(=O)C1(C)CCC(=O)N1c1cc(C(C)(C)C)nn1C (stereo not drawn)	/	/	3	/	/	/
